Activity calls are given as the source filed them.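 The calls were made as follows: active = fitted curve rising past 10% caspase activation at or below the top valid dose; inactive = activity opposite to the expected rise, or the rest.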
Assay: caspase activation in wild-type MEFs, dose response, counter-screen for Bcl2-A1 inhibitor project, cell-based, wild-type MEF, caspase luminescence, dry powder, set 2 (AID 504392)
Details: CaspaseGlo luminescence, 3 h; series mostly up to 35 µM
Summary of the method: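 Assay system: wild-type mouse embryonic fibroblasts, not A1–BIM primed. Buffer or medium: RPMI-1640 growth medium with 10% FBS. Timing: 3 h compound at 37 °C, 1 h reagent at RT. Signal: luminescence with CaspaseGlo caspase reagent. Read-out: caspase activation.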

C/C1=C/C(=O)O[C@@H]2C[C@@H](CC[C@H](C)/C=C\CC1)O[C@@](O)(C1CSC(=O)N1)C2 (stereo partly specified)
outcome: inactive

From PubChem BioAssay AID504392 (Broad Institute, 2011)
